High-throughput results (PubChem BioAssay)
Hits are enriched below; roughly 4.5% of the tested compounds scored in any of these assays.
GPR7 antagonist: antagonists of human GPR7 (neuropeptides B/W receptor 1); P48145; GPR7-expressing cells, fluorescence antagonist assay; hit rate 1.1% among 290,000; inhibition, % at 4.4 µM; in the data active = inhibition above about 16%, passing the limit was not always enough;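 note: cells stimulated with the agonist NPW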
TAAR1 antagonist: human TAAR1 antagonism; inhibition, % at 3 µM; hit rate 1.5% among 360,000; AID 624466; CHO RD-HGA16 TAAR1, Fluo-8 calcium fluorescence, antagonist;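 active = inhibition above a per-plate cutoff, the mean inhibition of test compounds on that plate plus 3 SD, cut at about 49% in these data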
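Material: CHO RD-HGA16 cells bearing hTAAR1; compound dosing: one-point dosing, 3 µM nominal final; schedule: dye loading 75 min at 37 °C, then 30 min room temperature; measured by: calcium fluorescence with Fluo-8; control set: vehicle and agonist controls; replication: n of 1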
OX1R antag-1: antagonists of human orexin 1 receptor; O43613; CHO/OX1R cells, Fluo-8 calcium fluorescence, orexin A; inhibition, % at 5 µM; hit rate 0.43% among 330,000;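 active = inhibition above its plate's threshold, mean inhibition of all tested compounds on the plate plus 3 SD, cut at about 37% in these data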
Target sequence (O43613 whole entry, looked up): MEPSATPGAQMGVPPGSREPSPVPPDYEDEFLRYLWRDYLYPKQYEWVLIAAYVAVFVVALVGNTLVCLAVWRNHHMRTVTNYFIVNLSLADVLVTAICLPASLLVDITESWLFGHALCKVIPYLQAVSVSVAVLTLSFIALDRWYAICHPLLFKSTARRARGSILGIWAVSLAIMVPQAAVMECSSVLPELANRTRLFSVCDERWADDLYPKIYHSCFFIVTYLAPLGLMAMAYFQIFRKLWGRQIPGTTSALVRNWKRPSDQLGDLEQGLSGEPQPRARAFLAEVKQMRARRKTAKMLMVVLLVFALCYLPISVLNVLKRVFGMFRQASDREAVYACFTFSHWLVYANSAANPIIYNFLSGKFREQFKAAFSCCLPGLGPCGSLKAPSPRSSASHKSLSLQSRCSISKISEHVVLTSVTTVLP
OX1R antag-2: OX1R (human) antagonism | O43613 | OX1R-expressing cells, FRET antagonist read-out | inhibition, % at 6.6 µM | hit rate 1.8% among 330,000 | AID 485270; in the data active = inhibition mostly above about 38%, no sharp cut-off; inactive = mostly below about 40%
TAAR1 ag: agonists of human TAAR1; Q96RJ0; CHO RD-HGA16 TAAR1, Fluo-8 calcium fluorescence; vehicle wells 0%, saturating PEA agonist 100%; activation, % at 3 µM; hit rate 0.99% among 360,000;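 active = activation above the mean activation of all test compounds in the run plus 3 SD, cut at about 38% in these data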
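Test system: RD-HGA16 (CHO) cells co-expressing Gα16 and hTAAR1 / Benchmarks: DMSO vehicle as 0%, PEA at EC100 as 100% / Repeats: no replicates (n 1) / Measure: % activation from peak over basal fluorescence ratio, DMSO-to-PEA scaled / Timing: 17-24 h plating, Fluo-8 75 min 37 °C, 30 min RT / Technique: kinetic Fluo-8 calcium fluorescence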
CHO parental Ca: counter-screen for OX1R antagonists: effect in parental CHO cells. parental CHO-K1, ATP-induced calcium, Fluo-8 fluorescence. inhibition, % at 5.6 µM. hit rate 0.63% among 330,000;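 active = inhibition above that plate's mean sample inhibition plus 3 SD, cut at about 26% in these data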
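Test system: untransfected parental CHO cell line. Compound: one dose, 5.6 µM nominal. Detection: intracellular calcium via Fluo-8 no-wash fluorescent dye. Measure: % inhibition. Benchmarks: ATP-challenged DMSO wells low, unchallenged DMSO wells high.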
GPR7 antag cf: human GPR7 antagonism, confirmation assay; inhibition, % at 4.4 µM; shares compounds with GPR7 antagonist; GPR7-expressing cells, calcium fluorescence antagonist mode; hit rate 52% among 2,400; in the data active = inhibition above about 24%;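 note: stimulated with the GPR7 agonist NPW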
MCHR1 antag: counter-screen for GPR7 antagonists: antagonists of human MCHR1. inhibition, % at 4.4 µM. shares compounds with GPR7 antagonist. AID 2148. hit rate 62% among 2,400. MCHR1-expressing cells, fluorescence antagonist assay; in the data active = inhibition above about 22%
A number is an active result; - = inactive; . = no result given.

SMILES | GPR7 antagonist | TAAR1 antagonist | OX1R antag-1 | OX1R antag-2 | TAAR1 ag | CHO parental Ca | GPR7 antag cf | MCHR1 antag
Cc1ccccc1N1CCN(C2CCCN(C(=O)c3ccccn3)C2)CC1 (stereo unspecified) | - | - | - | - | - | - | . | .
COC(=O)CNC(c1ccccc1)c1cc(C)ccc1NC(=O)CNC(=O)OCc1ccccc1 (stereo unspecified) | 39 | - | - | - | - | - | 29 | -
FC(F)(F)c1ccc2c(c1)nc1n2CCCC1 | - | - | - | - | - | - | . | .
O=C(Cc1ccc(Cl)cc1)NC1CCCCCC1 | - | - | - | - | - | - | . | .
CCOc1cc(S(=O)(=O)NCc2cccs2)ccc1Cl | - | - | - | - | - | - | . | .
CCCCC(=O)NC(N1CCCCC1)C(Cl)(Cl)Cl (stereo unspecified) | - | - | - | - | - | - | . | .
COc1ccccc1CNS(=O)(=O)CCNC1CC1 | . | - | . | . | - | . | . | .
CN(c1ccc(NC(=O)CCc2c[nH]c3ccccc23)cc1)c1ccccn1 | . | - | . | . | - | . | . | .
CCn1nc(C)c(CN2CCC(C(=O)Nc3cccc(-c4cccc(Cl)c4)c3)CC2)c1C | 26 | - | - | - | - | - | - | 51
CCCCOCC1CN(CCCC)S(=O)(=O)c2c(NCc3cc(OC)c(OC)c(OC)c3)cccc2O1 (stereo unspecified) | . | - | . | . | - | . | . | .
Cc1ccccc1S(=O)(=O)N1CCCc2nc(-c3ccc(F)cc3)ccc21 | . | - | . | . | - | . | . | .
C=CC[C@@H](CC(=O)N[C@@H](CO)Cc1ccccc1)C(=O)N[C@H](C)COC(=O)[C@@H](CC=C)Cc1ccc(F)cc1 | . | - | - | - | - | - | . | .
COCCN(C(=O)COC(=O)CCC(=O)c1cccs1)c1c(N)n(Cc2ccccc2)c(=O)[nH]c1=O | . | - | - | - | - | - | . | .
Cc1cc(NC(=O)COC(=O)c2oc3c(Cl)cccc3c2C)no1 | 27 | - | - | - | - | - | - | 37
COc1ccccc1-n1c(=O)oc2ccc(Cl)cc2c1=O | 28 | - | - | - | - | - | - | -
Cc1ccc(Cl)cc1NC(=O)c1cc2ccccc2cc1O | 24.5 | - | 46.2 | - | - | 57.5 | 54.5 | 53.3
Cc1cc(C)c[n+](C2=C([O-])c3ccccc3C(=O)/C2=N\S(=O)(=O)c2cccs2)c1 | - | - | - | - | - | - | . | .
CCN(CC(=O)Nc1c(F)cccc1F)C(=O)c1cc(S(=O)(=O)N(CC)CC)ccc1N1CCCCC1 | 29 | - | - | - | - | - | 32 | 26
COc1ccc(NC(=O)c2cccc(N3C(=O)C4CCC(C)CC4C3=O)c2)c(OC)c1 (stereo unspecified) | - | - | - | - | - | - | . | .
COc1ccc(CCNC(=O)c2ccc(Cl)cc2Cl)cc1OC | - | - | - | - | - | - | . | .
COc1ccccc1CNCC(O)(c1ccc(F)cc1)c1ccc(F)cc1 | 40 | - | - | - | - | - | 41 | 36
CC1CCc2c(nc3sc4c(c3c2N)CCCC4)C1 (stereo unspecified) | 22.5 | - | - | - | - | - | - | -
O=C(c1ccc(N2CCN(C(=O)c3ccccc3Br)CC2)cc1)c1cccc(F)c1 | 28 | - | - | - | - | - | - | 69
O=C(c1ccco1)N1CCC(c2nc(-c3ccccc3Cl)no2)CC1 | 27.9 | - | - | - | - | - | - | -
COc1ccc(NC(=O)COc2ccc3c(C)cc(=O)oc3c2)cc1S(=O)(=O)N1CCCCC1 | . | - | - | - | - | - | . | .
SMILES | GPR7 antagonist | TAAR1 antagonist | OX1R antag-1 | OX1R antag-2 | TAAR1 ag | CHO parental Ca | GPR7 antag cf | MCHR1 antag
CCC(C)(C)NC(=O)c1ccc2c(c1)S(=O)(=O)c1ccccc1C2=O | - | - | - | - | - | - | . | .
CC(O)CNCCCOc1ccc(Cl)cc1C(C)(C)C (stereo unspecified) | 21 | - | - | - | - | - | 38 | 45
CCn1c(=O)c(=O)[nH]c2cc(C(=O)NC3CCCc4ccccc43)ccc21 (stereo unspecified) | 23 | - | - | - | - | - | - | -
O=C(c1ccc(Cn2c(=O)[nH]c3ccccc3c2=O)cc1)N1CCN(c2ccccn2)CC1 | - | - | - | - | - | - | . | .
Cn1cc(C(=O)N/N=C/c2ccc([N+](=O)[O-])cc2)c2ccccc21 | - | - | - | - | - | - | . | .
CC(C)c1ccccc1OCC(O)CN1CCN(S(=O)(=O)c2ccc([N+](=O)[O-])cc2)CC1 (stereo unspecified) | 46.7 | - | - | - | - | - | 45.0 | 76.0
CC(C)(c1ccccc1)c1ccc(OCCN2CCOCC2)cc1 | 37 | - | - | - | - | - | - | -
CC(=O)c1ccc(NC(=O)CNC2CCCCC2)cc1 | 36.5 | - | - | - | - | - | - | -
C=C(C)CSc1nnc(-c2cccc(S(=O)(=O)N(C)C)c2)n1-c1cc(OC)ccc1OC | 32 | - | - | - | - | - | 35 | -
Cc1[nH]nc2c1C(c1ccc(F)cc1)N(Cc1ccccc1)C2=O (stereo unspecified) | . | - | . | . | - | . | . | .
O=C(NC(NC(=S)Nc1c(Cl)cccc1Cl)C(Cl)(Cl)Cl)OCc1ccccc1 (stereo unspecified) | 27 | - | - | - | - | - | 26 | 44
c1ccc(CC(Nc2cccnc2)c2ccccc2)cc1 (stereo unspecified) | . | - | . | . | - | . | . | .
Cc1ccc(C)c(SCC(=O)OCC(=O)NCCNC(=O)COC(=O)CSc2cc(C)ccc2C)c1 | . | - | - | - | - | - | . | .
O=C(COC(=O)CNS(=O)(=O)c1ccc2ccccc2c1)Nc1ccccc1Sc1ccccc1 | 22.8 | - | - | - | - | - | 32.1 | 34.2
O=P(c1ccccc1)(c1ccccc1)C1CCCO1 (stereo unspecified) | 42.5 | - | - | - | - | - | - | -
COc1ccccc1-c1cc(NC=O)c2ncc(-c3ccc(S(C)(=O)=O)cc3)n2c1 | . | - | . | . | - | . | . | .
Cc1nnc(SCC(=O)Nc2sc3c(c2C#N)CCCC3)[nH]c1=O | - | - | - | - | - | - | . | .
C=C(CCC(=O)c1ccccc1)C(=O)c1ccccc1 | 46 | - | - | - | - | - | 86 | 78
CCC1(C)Cc2c(sc3nc(SC)nc(NCCN(C)C)c23)CO1 (stereo unspecified) | 26 | - | - | - | - | - | - | -
CCc1ccc(Cn2ncc3c(C(=O)O)cc(C)nc32)cc1 | . | - | . | . | - | . | . | .
O=C(CNC(=O)c1ccc(Br)o1)Nc1ccc(F)c(S(=O)(=O)N2CCOCC2)c1 | . | - | . | . | - | . | . | .
Clc1ccc2c(NCc3ccco3)ncnc2c1 | 23 | - | - | - | - | - | - | -
O=C(c1cc(-c2ccc(F)cc2)on1)N1CCCCCC1 | 36 | - | - | - | - | - | - | 26
